Data as given in ChEMBL document CHEMBL1138505, “Engineered apoptosis-inducing peptides with enhanced mitochondrial localization and potency” (J Med Chem, 2009).
Active and inactive are the calls of the source. No cut-off for these calls is given here.

Assays:
[1] = system: MDA-MB-231; test: Specificity index, ratio of LC50 for human MDA-MB-231 cells to LC50 for human KS1767 cells; assay type: functional
[2] = system: MDA-MB-231; test: Cytotoxicity against human MDA-MB-231 cells assessed as dehydrogenase activity after 48 hrs by […]; assay type: functional; conditions: MDA-MB-231, 48 h, read-out: LC50 (the source's name)
[3] = Cytotoxicity against human KS1767 cells assessed as dehydrogenase activity after 48 hrs by […]; assay type: functional; conditions: KS1767, 48 h, read-out: LC50 (the source's name)
Method in brief: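 KS1767 cells were kept in DMEM with 10% FBS. Integrin-homing (CNGRC) peptide conjugates were incubated over a concentration range for 48 h in OPTI-MEM with 2% FBS. Death was read by Sytox Red viability staining and CCK-8 dehydrogenase activity, and LC50 was determined.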

[4] = Toxicity in human RBC assessed as minimum drug level required for 10% hemolysis after 2 hrs; assay type: cell-based; conditions: erythrocyte
Method in brief: (§1)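 In the red blood cell lysis assay, percent lysis was normalised to melittin ([…]) as 100% lysis and PBS as 0%. HC50 is the concentration giving 50% hemolysis. The minimal hemolytic concentration is the peptide level giving 10% hemolysis.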

[5] = system: HeLa; test: Cytotoxicity against human HeLa cells assessed as dehydrogenase activity after 24 hrs by […]; assay type: functional; conditions: read-out: LC50 (the source's name)
Method in brief: (§2)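 Cells grown in MEM with 10% FBS at 37 °C, 5% CO2 (MCF7 also given 0.01 mg/mL insulin). Unlabeled peptides were applied over a concentration range for 24 h in OPTI-MEM with 2% FBS. Cell death was scored by Sytox Red staining for loss of plasma membrane integrity and by CCK-8 dehydrogenase activity, and LC50 was determined.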

[6] = Toxicity in mouse liver mitochondria assessed as minimum drug level required for mitochondrial disruption; conditions: in vitro
[7] = Toxicity in human RBC assessed as hemolytic activity after 2 hrs; assay type: cell-based, Erythrocyte; conditions: red blood cells; method in brief: as §1
[8] = Octanol-water partition coefficient, log P at pH 7.4; assay type: physicochemical
Method in brief: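 Thiazole orange-labelled peptides were partitioned between 1-octanol and 10 mM Tris, pH 7.4. LogP is the mean with sd of three trials.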

[9] = Cytotoxicity against human MRC5 cells assessed as dehydrogenase activity after 24 hrs by […]; assay type: cell-based; conditions: read-out: LC50; method in brief: as §2
[10] = system: FaDu; test: Cytotoxicity against human FADU cells assessed as dehydrogenase activity after 24 hrs by […]; assay type: functional; conditions: read-out: LC50 (the source's name); method in brief: as §2
[11] = system: MCF7; test: Cytotoxicity against human MCF7 cells assessed as dehydrogenase activity after 24 hrs by […]; assay type: functional; conditions: MCF7, 24 h, read-out: LC50 (the source's name); method in brief: as §2
[12] = system: DU-145; test: Cytotoxicity against human DU145 cells assessed as dehydrogenase activity after 24 hrs by […]; assay type: functional; conditions: DU-145, 24 h, read-out: LC50 (the source's name); method in brief: as §2
[13] = system: HeLa; test: Cytotoxicity against human HeLa cells assessed as swelling and disruption of mitochondria at LC50 of 2.5 uM after 30 mins by transmission electron microscopy; assay type: functional, cell-based
[14] = system: HeLa; test: Induction of apoptosis in human HeLa cells assessed as caspase 9 activation at 2.5 uM; assay type: functional, cell-based
Method in brief: (§3)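 After peptide treatment, HeLa cells were trypsinized, pelleted and washed. They were then stained either with FITC anti-activated caspase 3 or with anti-activated caspase 9 plus an anti-goat AlexaFluor 555 secondary. Cells were washed again and read by flow cytometry. Staurosporine-treated cells served as the positive control.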

[15] = system: HeLa; test: Cytotoxicity against human HeLa cells assessed as swelling and disruption of mitochondria at LC50 of 2.5 uM after 30 mins by calcein-AM release and quenching assay; assay type: functional, cell-based
[16] = system: HeLa; test: Cytotoxicity against human HeLa cells assessed as loss of mitochondrial membrane integrity at LC50 of 2.5 uM by flow cytometry
[17] = system: HeLa; test: Cytotoxicity against human HeLa cells assessed as swelling and disruption of mitochondria at LC50 of 2.5 uM after 30 mins by fluorescence imaging using DAPI nuclear staining; assay type: functional, cell-based
[18] = system: HeLa; test: Induction of apoptosis in human HeLa cells assessed as increase in DNA fragmentation at 2.5 uM by TUNEL assay; assay type: functional, cell-based; conditions: TDE = time-dependent effect
Method in brief: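 HeLa cells were treated with 2.5 µM peptide and sampled over time. DNA fragmentation in fixed, washed cells was detected by TUNEL using the APO-BrdU kit per the manufacturer.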

[19] = system: HeLa; test: Cytotoxicity against human HeLa cells assessed as loss of plasma membrane integrity at LC50 of 2.5 uM by sytox red staining-based flow cytometry; assay type: functional, cell-based
[20] = system: HeLa; test: Induction of apoptosis in human HeLa cells assessed as caspase 3 activation at 2.5 uM; assay type: functional, cell-based; method in brief: as §3

Row | SMILES | Activity [4] | CC50 [5] | Activity [6] | HC50 at 2 h [7] | logD [8] | CC50 at 24 h [9] | CC50 [10] | CC50 [11] | CC50 [12] | also measured
1 | CC(C)C[C@@H](NC(=O)[C@@H](CCCCN)NC(=O)[C@H](CS)NC(=O)[C@H](CCCNC(=N)N)NC(=O)CNC(=O)[C@H](CC(N)=O)NC(=O)[C@@H](N)CS)C(=O)N[C@H](C)C(=O)N[C@H](CCCCN)C(=O)N[C@H](CC(C)C)C(=O)N[C@H](C)C(=O)N[C@H](CCCCN)C(=O)N[C@H](CCCCN)C(=O)N[C@H](CC(C)C)C(=O)N[C@H](C)C(=O)N[C@H](CCCCN)C(=O)N[C@H](CC(C)C)C(=O)N[C@H](C)C(=O)N[C@H](CCCCN)C(=O)O |  |  |  |  |  |  |  |  |  | Ratio [1]: 2.3; CC50 [2]: 144 µM; CC50 [3]: 63 µM
2 | CC(C)CC(NC(=O)C(N)CCCCN)C(=O)NC(C)C(=O)NC(CCCCN)C(=O)NC(CC(C)C)C(=O)NC(C)C(=O)NC(CCCCN)C(=O)NC(CCCCN)C(=O)NC(CC(C)C)C(=O)NC(C)C(=O)NC(CCCCN)C(=O)NC(CC(C)C)C(=O)NC(C)C(=O)NC(CCCCN)C(=O)O (racemic) | > 100 µM | 160 µM | 200 µM | > 100 µM |  |  |  |  |  | 
3 | CCCCCCC(NC(=O)C(N)CCCCN)C(=O)NC(C)C(=O)NC(CCCCN)C(=O)NC(CCCCCC)C(=O)NC(C)C(=O)NC(CCCCN)C(=O)NC(CCCCN)C(=O)NC(CCCCCC)C(=O)NC(C)C(=O)NC(CCCCN)C(=O)NC(CCCCCC)C(=O)NC(C)C(=O)NC(CCCCN)C(=O)O (racemic) | > 100 µM | 3.7 µM | 3.1 µM | > 100 µM |  |  |  |  |  | 
4 | CC(NC(=O)C(CC1CCCCC1)NC(=O)C(N)CCCCN)C(=O)NC(CCCCN)C(=O)NC(CC1CCCCC1)C(=O)NC(C)C(=O)NC(CCCCN)C(=O)NC(CCCCN)C(=O)NC(CC1CCCCC1)C(=O)NC(C)C(=O)NC(CCCCN)C(=O)NC(CC1CCCCC1)C(=O)NC(C)C(=O)NC(CCCCN)C(=O)O (racemic) | > 100 µM | 6.5 µM | 6.3 µM | > 100 µM |  |  |  |  |  | 
5 | C[C@@H](NC(=O)[C@@H](Cc1ccccc1)NC(=O)[C@H](N)CCCCN)C(=O)N[C@H](CCCCN)C(=O)N[C@H](Cc1ccccc1)C(=O)N[C@H](C)C(=O)N[C@H](CCCCN)C(=O)N[C@H](CCCCN)C(=O)N[C@H](Cc1ccccc1)C(=O)N[C@H](C)C(=O)N[C@H](CCCCN)C(=O)N[C@H](Cc1ccccc1)C(=O)N[C@H](C)C(=O)N[C@H](CCCCN)C(=O)O |  |  |  |  | -2.52 |  |  |  |  | 
6 | CCCCCC[C@@H](NC(=O)[C@H](N)CCCCN)C(=O)N[C@H](C)C(=O)N[C@H](CCCCN)C(=O)N[C@H](CCCCCC)C(=O)N[C@H](C)C(=O)N[C@H](CCCCN)C(=O)N[C@H](CCCCN)C(=O)N[C@H](CCCCCC)C(=O)N[C@H](C)C(=O)N[C@H](CCCCN)C(=O)N[C@H](CCCCCC)C(=O)N[C@H](C)C(=O)N[C@H](CCCCN)C(=O)O | 8 µM | 2.5 µM | 2.5 µM | 31 µM |  | 2.8 µM | 2.8 µM | 2.2 µM | 2 µM | 
7 | CC(C)C[C@@H](NC(=O)[C@H](N)CCCCN)C(=O)N[C@H](C)C(=O)N[C@H](CCCCN)C(=O)N[C@H](CC(C)C)C(=O)N[C@H](C)C(=O)N[C@H](CCCCN)C(=O)N[C@H](CCCCN)C(=O)N[C@H](CC(C)C)C(=O)N[C@H](C)C(=O)N[C@H](CCCCN)C(=O)N[C@H](CC(C)C)C(=O)N[C@H](C)C(=O)N[C@H](CCCCN)C(=O)O | > 100 µM | 350 µM | 200 µM | > 100 µM | -2.3 | > 200 µM | > 200 µM | > 300 µM | > 300 µM | 
8 | C[C@@H](NC(=O)[C@@H](CC1CCCCC1)NC(=O)[C@@H](CCCCN)NC(=O)[C@H](CS)NC(=O)[C@H](CCCNC(=N)N)NC(=O)CNC(=O)[C@H](CC(N)=O)NC(=O)[C@@H](N)CS)C(=O)N[C@H](CCCCN)C(=O)N[C@H](CC1CCCCC1)C(=O)N[C@H](C)C(=O)N[C@H](CCCCN)C(=O)N[C@H](CCCCN)C(=O)N[C@H](CC1CCCCC1)C(=O)N[C@H](C)C(=O)N[C@H](CCCCN)C(=O)N[C@H](CC1CCCCC1)C(=O)N[C@H](C)C(=O)N[C@H](CCCCN)C(=O)O |  |  |  |  |  |  |  |  |  | Ratio [1]: 2.7; CC50 [2]: 17 µM; CC50 [3]: 7 µM
9 | C[C@@H](NC(=O)[C@@H](CC1CCCCC1)NC(=O)[C@H](N)CCCCN)C(=O)N[C@H](CCCCN)C(=O)N[C@H](CC1CCCCC1)C(=O)N[C@H](C)C(=O)N[C@H](CCCCN)C(=O)N[C@H](CCCCN)C(=O)N[C@H](CC1CCCCC1)C(=O)N[C@H](C)C(=O)N[C@H](CCCCN)C(=O)N[C@H](CC1CCCCC1)C(=O)N[C@H](C)C(=O)N[C@H](CCCCN)C(=O)O | 9 µM | 2.3 µM | 1.3 µM | > 42 µM | -1.73 | 5.8 µM | 3.3 µM | 2 µM | 2 µM | Activity [13]: Active; Activity [14]: Active; Activity [15]: Active; Activity [16]: Active; Activity [17]: Active; Activity [18]: tde; Activity [19]: Active; Activity [20]: Active
